Hits are enriched below; roughly 4.1% of the tested compounds scored in any of these assays.
KCNQ1 inh: inhibitors of human KCNQ1 potassium channel. B-score at 10 µM. hit rate 1.3% among 310,000. P51787. CHO-K1 KCNQ1, FluxOR thallium flux fluorescence; stronger effect = higher value. AID 2642;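 active means compounds whose thallium flux B-score, printed positive for inhibition, exceeds three library SD while starting fluorescence stays within three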;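 further: channel opened by potassium depolarization with thallium stimulus after 20 min compound exposure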
KCNK3 inh: human KCNK3 channel inhibition, primary screen; AID 602410; O14649; hit rate 0.84% among 340,000; B-score at 10 µM; CHO-KCNK3 thallium flux, FluxOR fluorescence; stronger effect = lower value;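 active means B-score under library mean minus 4 SD, starting fluorescence ratio at most library mean plus 5 SD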;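 further: more negative B-score means stronger inhibition of thallium flux through KCNK3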
hERG protect: compounds protecting human hERG from proarrhythmic drug block | Q12809 | CHO-hERG, FluxOR thallium flux, dofetilide IC70 present | activation (rescue from dofetilide block), less the hit threshold, % at 10 µM | hit rate 0.51% among 310,000;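 active means activation above the mean of controls blocked by dofetilide plus 5 SD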;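 further: thallium influx through hERG after potassium depolarization seen as dye fluorescence rise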
Target sequence (Q12809 whole entry, looked up): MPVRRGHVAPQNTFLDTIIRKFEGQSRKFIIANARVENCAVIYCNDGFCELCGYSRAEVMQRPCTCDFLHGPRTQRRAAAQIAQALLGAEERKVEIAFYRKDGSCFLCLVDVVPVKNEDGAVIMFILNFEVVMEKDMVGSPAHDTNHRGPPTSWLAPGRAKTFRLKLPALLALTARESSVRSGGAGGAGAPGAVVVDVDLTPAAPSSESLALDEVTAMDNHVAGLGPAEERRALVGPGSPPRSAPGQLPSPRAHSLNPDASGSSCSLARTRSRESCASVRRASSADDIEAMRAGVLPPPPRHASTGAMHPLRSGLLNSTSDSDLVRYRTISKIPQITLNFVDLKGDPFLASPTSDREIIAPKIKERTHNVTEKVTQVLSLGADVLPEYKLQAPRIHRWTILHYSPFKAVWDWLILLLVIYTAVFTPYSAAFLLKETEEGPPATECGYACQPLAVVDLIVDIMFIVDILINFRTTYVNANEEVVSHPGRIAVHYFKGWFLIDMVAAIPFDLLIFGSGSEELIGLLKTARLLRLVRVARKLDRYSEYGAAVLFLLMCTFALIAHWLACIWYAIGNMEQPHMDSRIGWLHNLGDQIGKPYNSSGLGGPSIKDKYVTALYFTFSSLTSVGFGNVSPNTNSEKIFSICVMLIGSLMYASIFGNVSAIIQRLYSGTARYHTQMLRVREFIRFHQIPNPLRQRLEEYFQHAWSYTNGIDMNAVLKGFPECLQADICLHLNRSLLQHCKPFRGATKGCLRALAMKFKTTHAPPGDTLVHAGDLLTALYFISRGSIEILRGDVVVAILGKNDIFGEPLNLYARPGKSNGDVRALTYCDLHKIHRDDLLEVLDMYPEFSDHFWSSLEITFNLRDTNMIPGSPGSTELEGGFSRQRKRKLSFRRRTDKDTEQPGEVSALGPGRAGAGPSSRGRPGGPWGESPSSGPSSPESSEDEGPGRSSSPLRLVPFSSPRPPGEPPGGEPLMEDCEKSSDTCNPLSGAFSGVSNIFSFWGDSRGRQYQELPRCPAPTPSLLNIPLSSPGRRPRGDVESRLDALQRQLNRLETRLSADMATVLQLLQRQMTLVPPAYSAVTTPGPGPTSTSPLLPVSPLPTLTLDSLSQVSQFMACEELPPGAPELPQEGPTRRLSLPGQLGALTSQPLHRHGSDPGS
KCNQ1 act: potentiators or activators of human KCNQ1 potassium channel; AID 2648; B-score at 10 µM; hit rate 0.35% among 310,000; CHO-K1 KCNQ1, thallium flux FluxOR fluorescence; stronger effect = higher value;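 active means fluorescence ratio B-score, a plate-corrected score, at least three library SD, with initial intensity B-score within 5 SD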
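System: CHO-K1 cells stably expressing KCNQ1 / Medium: assay buffer for compound exposure, DMSO matched across wells / Reagent: thallium- and potassium-containing depolarizing buffer / Compound: one concentration, matched DMSO / Incubation: 20 min compound pretreatment at room temperature / Measured by: kinetic FluxOR fluorescence, 10 s baseline plus 110 s post-stimulus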
Cl transport mod: modulates chloride dependent transport by human KCC2 | Q9H2X9 | KCC2 cells, thallium flux FluoZin-2 fluorescence | B-score of Tl+ flux slope (higher = more flux/activation; lower = inhibition) at 10 µM | hit rate 2.2% among 190,000 | AID 1456;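 active means thallium flux slope and its plate-corrected score both differing from the plate sample mean at a set confidence after two filtering rounds, in either direction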;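 further: slope of fluorescence scaled to starting intensity during 10 to 20 s after thallium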
KCNK9 inh: blocks the human KCNK9 two-pore domain potassium channel; HEK293 KCNK9, FluxOR thallium flux fluorescence; stronger effect = lower value; B-score at 10 µM; hit rate 1.2% among 310,000;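 active means ratio B-score over 3 SD below the library mean, with starting fluorescence within 5 SD of its mean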;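 further: negative B-score means less thallium flux so channel inhibition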
Each line names hits and unclear results; the compound was inactive in the other large screens; ! = a repeat was not active.

Cc1ccccc1N1CCN(Cc2c[nH]c3ccccc23)CC1	KCNQ1 inh 6
Nc1[nH]n(-c2ccccc2)c(=O)c1N=Nc1ccc2ncsc2c1	none
CCCn1c(=O)c(C(=O)NCCc2ccccc2)c(O)c2ccccc21	KCNQ1 inh 10 (no result: Cl transport mod)
Cc1ccc(OCCn2cc(/C=C/C(=O)O)c3ccccc32)cc1	none (no result: Cl transport mod)
COc1ccccc1NS(=O)(=O)c1cc(NC(=O)Nc2ccccc2)ccc1N1CCCCC1	none (no result: KCNQ1 inh, hERG protect, KCNQ1 act, KCNK9 inh)
CCOC(=O)C1(CCCc2ccccc2)CCN(C(=O)CSC)CC1	none (no result: Cl transport mod)
CC(C)(C)NC(=O)CSc1nnc(-c2ccco2)n1Cc1ccco1	hERG protect 4.9
S=C(N/N=C/c1ccc(Cl)cc1)N1CCOCC1	hERG protect 8.6, Cl transport mod 41
Cc1cccn2c(=O)c(/C=N/O)c(N3CCOCC3)nc12	none
Cc1nn(C(C)(C)C)c(C)c1/C=N/OC(=O)Nc1ccc(Cl)cc1	KCNQ1 inh 7
COCCCn1c(=O)c2ccccc2n(Cc2cc(C(=O)OC)ccc2OC)c1=O	none (no result: Cl transport mod)
CC(=O)Nc1c(I)c(NC(C)=O)c(I)c(C(=O)O)c1I	Cl transport mod 10!
COc1cccc(NC2c3ccccc3C(=O)N2Cc2ccco2)c1 (stereo not given)	none
Cn1cc(S(=O)(=O)NC[C@H]2O[C@@H](n3ccc(=O)[nH]c3=O)[C@H](O)[C@@H]2O)cn1	none (no result: KCNQ1 inh, hERG protect, KCNQ1 act, Cl transport mod, KCNK9 inh)
Clc1ccccc1CN(Cc1ccccc1)C(c1cccs1)c1nnnn1C1CCCC1 (stereo not given)	none
O=C(Nc1ccc(N2CCN(C(=O)c3ccccc3F)CC2)cc1)c1cncc(Br)c1	none (no result: Cl transport mod)
COc1cccc(C2(O)CCN(C(=O)C3CCC3)CC2)c1	hERG protect 4.8
CCCCCCc1cc2cc(-c3nnc(-c4cc(OC)c(OC)c(OC)c4)o3)c(=O)oc2cc1O	KCNQ1 inh 15 (no result: KCNK3 inh)
C/C(=C/CCC(C)C1CCC2(C)C3CCC4C(C)(C)C(=O)CCC4(C)C3=CCC12C)C(=O)O (stereo not given)	hERG protect 9.5, KCNQ1 act 29 (no result: KCNK3 inh)
COC(=O)c1cn(NC(=O)CCC2CCCC2)c(=O)c2ccccc12	hERG protect 5.8
Cn1cnc([N+](=O)[O-])c1Sc1nc(N)nc2c1ncn2C1CC(O)C(CO)O1 (stereo not given)	none (no result: KCNQ1 inh, hERG protect, KCNQ1 act, Cl transport mod, KCNK9 inh)
COc1cc[n+]([O-])cc1[N+](=O)[O-]	none (no result: KCNQ1 inh, hERG protect, KCNQ1 act, Cl transport mod, KCNK9 inh)
CC1(C)C(=O)OC(c2ccc([N+](=O)[O-])cc2)C(C)(C)C1=O (stereo not given)	none (no result: Cl transport mod)
COC(C(=O)Nc1ccnn1C1CCN(Cc2ccc(CO)o2)CC1)c1ccccc1 (stereo not given)	none (no result: Cl transport mod)
C/C=C/c1ccc(OCC(=O)N2CCc3cc(OC)c(OC)cc3C2)c(OC)c1	none (no result: Cl transport mod)
CCN(C(=O)CN1C(=O)NC2(CCc3ccccc32)C1=O)C1CCCCC1 (stereo not given)	none (no result: Cl transport mod)
Cc1cc(NC(=O)OC2CCCCC2)ccc1[N+](=O)[O-]	none (no result: Cl transport mod)
O=C(Nc1cc([N+](=O)[O-])ccc1Cl)C(Sc1ccccc1)c1ccccc1 (stereo not given)	KCNK9 inh -7.1
COc1ccc(OC)c(N2CC(O)=C(c3nc4ccccc4s3)C2=N)c1	KCNK9 inh -6.6
CCN(Cc1ccccc1)C(=O)c1oc2ccc(C)cc2c1C	hERG protect 5.0 (no result: Cl transport mod)
O=C(COC(=O)c1ccc(F)cc1Cl)NC(=O)NC1CCCC1	none (no result: KCNQ1 inh, hERG protect, KCNQ1 act, Cl transport mod, KCNK9 inh)
CN(C)CCCNc1oc(-c2ccccc2Cl)nc1S(=O)(=O)c1ccccc1	none (no result: KCNQ1 inh, hERG protect, KCNQ1 act, Cl transport mod, KCNK9 inh)
Cc1ccc(/C=N/NC(=S)N2CCOCC2)cc1	Cl transport mod 32
CN(C)S(=O)(=O)c1ccc(Cl)c(NC(=O)C2CCN(S(=O)(=O)c3cccs3)CC2)c1	none (no result: KCNQ1 inh, hERG protect, KCNQ1 act, Cl transport mod, KCNK9 inh)
Cc1cccc(CN(CC(=O)N/N=C/c2ccco2)S(=O)(=O)c2ccc(Cl)cc2)c1	KCNQ1 inh 9
O=[N+]([O-])c1cc(S(=O)(=O)NCCN2CCOCC2)ccc1Cl	none (no result: Cl transport mod)
CCSc1ncnc2sc(C)c(C)c12	none
Cc1ccccc1NC(=S)c1nc2ccccc2[nH]1	Cl transport mod 45.8
CCOc1ccc(CCNC(=O)c2cccc(S(=O)(=O)N3CCOCC3)c2)cc1OCC	none (no result: Cl transport mod)
CC1CCC2C(=O)N(c3ccc(NC4CCN(Cc5ccccc5)CC4)c([N+](=O)[O-])c3)C(=O)C2C1 (stereo not given)	none
COC(=O)C1=C(C)N(Cc2ccc(C)cc2)C(=O)/C1=C\c1cc(OC)c(OC)c(OC)c1	KCNK9 inh -6.6
O=C(c1cccnc1)c1ncc(C(F)(F)F)cc1Cl	none (no result: Cl transport mod)
Cc1ccc(C(=O)Nc2nc(-c3ccccc3)c(-c3ccccc3)o2)cc1	KCNQ1 act 40, Cl transport mod 31
Nc1c(-c2ccccc2)cnn1-c1cccc(Cl)c1	KCNK9 inh -7 (no result: Cl transport mod)
CCCNCC1C(Oc2ccc(Cl)cc2Cl)C(=O)N1c1cccc(C)c1C (stereo not given)	KCNK9 inh -6.7
COc1ccc(NC(=O)Nc2ccc(OC)cc2)cc1	none
Cc1ccc(S(=O)(=O)N2CCOc3ccccc32)c(C)c1NS(C)(=O)=O	none (no result: Cl transport mod)
O=C(OCc1cc(Cl)cc2c1OCOC2)c1cccnc1Cl	none (no result: KCNQ1 inh, hERG protect, KCNQ1 act, Cl transport mod, KCNK9 inh)
CN(CC(=O)Nc1ccc(F)c(F)c1)S(=O)(=O)c1cccc2cccnc12	none (no result: Cl transport mod)
CC(=C/c1ccccc1)/C=N/n1c(-c2ccco2)n[nH]c1=S	none (no result: Cl transport mod)
Cc1nn2c(NCc3ccccn3)cc(C(C)C)nc2c1-c1ccccc1	none
COc1ccc(-c2noc(C3CCCN(C(=O)CCc4ccccc4)C3)n2)cc1 (stereo not given)	none
COc1ccc(N(C(=O)c2ccco2)S(=O)(=O)c2cccs2)cc1	Cl transport mod -2.77
c1ccc(-n2cnnc2SCc2cn3ccsc3n2)cc1	none
CCCSc1ccc([C@H]2N[C@@](C)(C(=O)OC)[C@H]3C(=O)N(CC)C(=O)[C@@H]23)cc1	none (no result: KCNQ1 inh, hERG protect, KCNQ1 act, Cl transport mod, KCNK9 inh)
CN(C)c1ccc(C(C(=O)NCc2ccccc2)N(Cc2cccnc2)C(=O)c2snc(C(N)=O)c2N)cc1 (stereo not given)	KCNQ1 inh 8 (no result: Cl transport mod)
O=C(NC(=S)Nc1ccccc1N1CCOCC1)c1ccco1	Cl transport mod 18.5
CC(=O)Nc1ccc(NC(=O)COC(=O)CCc2nc3ccccc3s2)cc1	none
O=C(Cc1ccc(NC(=O)C2CCCN(C(=O)C3CCC3)C2)cc1)Nc1ccc(C(=O)N2CCOCC2)cc1 (stereo not given)	none (no result: KCNQ1 inh, hERG protect, KCNQ1 act, Cl transport mod, KCNK9 inh)
O=[N+]([O-])c1cc([N+](=O)[O-])c2oc(-c3ccccc3)c(Br)c2c1O	KCNQ1 inh 8 (no result: Cl transport mod)
O=C(NC(=S)Nc1cccc(Cl)c1N1CCCCC1)c1ccco1	KCNQ1 act 16, Cl transport mod 6.71
O=C(c1ccccc1)c1ccc2nc(N3CCN(C(=O)c4ccco4)CC3)c3nncn3c2c1	none
CC(=O)c1c(OC(=O)c2ccc(C)cc2)c2ccccc2n1C	KCNK9 inh -7.24 (no result: Cl transport mod)
COc1ccc(C(=O)CC(=O)C(=O)Nc2ccccc2Cl)cc1	hERG protect 13 (no result: Cl transport mod)

Assay outcomes as filed in PubChem BioAssay.
